High-throughput results deposited in PubChem by several laboratories.
Shown are actives, neighbours in structure and some others; about 4.5% of the full set was active somewhere.
STAT1 activator: STAT1 signaling activation. activation (% of control), % at 5.5 µM. NIH 3T3 STAT1-luciferase reporter, IFN-gamma, luminescence; 100% = IFN-gamma alone, no compound. AID 932. actives 2.6% (n = 200,000);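 active = activation above the screen-wide mean activation plus 3 SD, cut at about 130% in these data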;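 note: raw ratio to IFN-gamma control signal so 100% means no change and 0% no light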
APP 5'UTR act: APP 5'UTR luciferase reporter activation; activation, % at 2 µM; SH-SY5Y APP 5'UTR luciferase reporter, luminescence; zero percent = DMSO vehicle wells; AID 1276; actives 1% (n = 190,000);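 active = activation above a set limit, based on mean plus 3 SD of controls, cut at about 140% in these data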
MDM2 E3 inh: inhibitors of human Mdm2 E3 ubiquitin ligase | Q00987 | cell-based MDM2 ubiquitination luciferase reporter, 2 h; 0 = plate control, 100 = twice control, blank-subtracted | signal enhancement, % at 5 µM | actives 0.11% (n = 210,000) | AID 1230;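 active = signal enhancement of 30% or more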;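 note: luminescence tracks abundance of the self-degrading MDM2-luciferase fusion protein; higher signal means inhibition of MDM2 E3 ligase activity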
Target sequence (Q00987 whole entry, looked up, the tested form may be a part): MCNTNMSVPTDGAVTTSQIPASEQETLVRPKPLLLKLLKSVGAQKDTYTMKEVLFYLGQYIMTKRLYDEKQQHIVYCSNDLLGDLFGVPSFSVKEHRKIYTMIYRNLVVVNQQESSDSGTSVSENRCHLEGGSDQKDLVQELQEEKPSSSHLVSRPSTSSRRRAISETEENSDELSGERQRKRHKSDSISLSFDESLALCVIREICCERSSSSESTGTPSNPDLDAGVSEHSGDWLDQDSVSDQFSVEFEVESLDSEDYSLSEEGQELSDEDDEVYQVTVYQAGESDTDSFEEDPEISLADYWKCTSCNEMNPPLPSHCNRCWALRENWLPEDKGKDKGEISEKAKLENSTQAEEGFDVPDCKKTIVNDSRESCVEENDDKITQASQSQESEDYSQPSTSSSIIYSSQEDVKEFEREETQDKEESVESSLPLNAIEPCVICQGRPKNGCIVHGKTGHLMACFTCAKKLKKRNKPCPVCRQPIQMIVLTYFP
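Test system: stable mammalian line carrying autodegrading MDM2–luciferase fusion reporter; quantity: 2000 cells in each well; times: 4 h cell settling then 2 h compound exposure, 37 °C; detection: luminescence with SteadyLite reagent, 15 min at room temperature; evaluation: percent signal gain over controls, blank-subtracted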
NF-kB expr up: raises NF-kB expression in human neuronal cells | NF-kB reporter expression; hits give high values | fold change at 12.5 µM | actives 1.6% (n = 190,000) | AID 1239; in the data active = fold change above about 3.3
AHR activator: human AHR activation | actives 2.5% (n = 320,000) | activation, % at 5 µM | P35869 | AHR-responsive luciferase reporter cells, luminescence; in the data active = activation above about 47%;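 note: 0% = vehicle wells and 100% = reference agonist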
PERK inh: blocks human PERK kinase; Q9NZJ5; AID 1416; inhibition, % at 5.6 µM; CHO PERK-DD fusion, SEAP luminescence translation reporter; actives 0.17% (n = 220,000);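 active = inhibition above the mean inhibition of all tested compounds plus 3 SD, set separately per screening campaign, cut at about 2.9% in these data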;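 note: PERK kinase domain activated by AP20187 dimerizer at 100 nM; 0% = DMSO with dimerizer and 100% = rapamycin at 8.4 µM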
STAT1 act conf: STAT1 activation, confirmation assay; shares compounds with STAT1 activator; NIH 3T3 STAT1-luciferase reporter, IFN-gamma potentiation, luminescence; 100% = IFN-gamma EC80 alone, no compound; activation (% of control), % at 5.7 µM; actives 97% (n = 1,200);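 active = activation above a set limit carried over from the earlier primary STAT1 screen, cut at about 140% in these data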;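 note: simple ratio to median IFN-gamma plus DMSO wells so 0% means no light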
NFkB act: activates NF-kappaB, counter-screen to STAT1 activators; actives 43% (n = 1,200); activation (% of control), % at 5.7 µM; shares compounds with STAT1 activator; HEK293T NF-kB luciferase reporter, TNF-alpha stimulated, luminescence; 100% = TNF-alpha with vehicle only;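 active = activation above the mean of solvent-only control wells plus 3 SD, set per campaign, cut at about 130% in these data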;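 note: TNF-alpha given at a submaximal dose yielding about 80% of full reporter signal; values are well signal over median control so 100% means no change and 0% no light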
STAT3 act STAT1c: activates human STAT3, counter-screen to STAT1 activators; actives 46% (n = 1,200); U3A cells STAT3-luciferase reporter, IL-6, luminescence; cells lack STAT1; 100 = IL-6 alone, no compound effect; activation (% of control), % at 5.7 µM; shares compounds with STAT1 activator;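 active = activation above the solvent-only control well mean plus 3 SD, set per plate batch, cut at about 110% in these data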;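 note: 0% = no luminescence and 100% = median IL-6 plus DMSO wells; higher means more STAT3 reporter activation so hits are non-selective activators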
The depositor's hits bear a star; / = not tested or not shown.

SMILES	STAT1 activator	APP 5'UTR act	MDM2 E3 inh	NF-kB expr up	AHR activator	PERK inh	STAT1 act conf	NFkB act	STAT3 act STAT1c
Nc1c(Cl)ncnc1N/N=C/c1ccc2ccccc2n1	162*	-66	41*	0.41	47	0	161*	125	138*
C=CCn1c(O)c(N=Nc2ccccc2)c2ccccc21	/	/	/	/	38	/	/	/	/
COC(=O)c1c(-c2ccccc2)csc1NC(=O)c1ccco1	174*	23	-12	1.7	-1	0	194*	135*	105
Cc1ccc(CN2CC(C(=O)N3CCN(c4ccccc4O)CC3)CC2=O)cc1 (stereo unspecified)	/	/	/	/	6	/	/	/	/
CCOC(=O)c1sc(NC(=O)c2sccc2C)cc1C	152*	154*	-31	12*	-10	-2	252*	129	101
O=C(NCc1ccccc1)c1c[nH]c2cc3c(cc2c1=O)OCCO3	178*	89	-11	3.5*	77*	0	190*	140*	126*
CCn1c(C)cc(/C=C2/NC(=O)N(c3ccccc3)C2=O)c1C	168*	89	-7	0.95	27	0	187*	139*	103
Cc1nc(N)sc1N=Nc1ccc(Br)cc1	158*	122	-13	7.2*	146*	0	214*	162*	123*
O=S(=O)(c1ccc(F)cc1)c1snnc1-c1ccccc1	82	-93	-14	0.99	0	1	/	/	/
Cc1ccc(N=Nc2c(N)nn(-c3ccccc3)c2N)cc1	155*	24	8	6*	-6	0	180*	138*	102
Brc1ccccc1OCCCn1cnc2ccccc21	158*	73	-15	6.7*	-4	0	186*	138*	107
COc1ccccc1C/C(N)=N/OC(=O)c1cccs1	99	4	-6	0.95	3	-1	/	/	/
O=C(NCC1CCCO1)C1CC(=O)N(c2cccc(Cl)c2)C1 (stereo unspecified)	/	/	/	/	12	/	/	/	/
CCc1ccc(-c2csc(NC(=O)C3=COCCO3)n2)cc1	/	/	/	/	6	/	/	/	/
COc1ccc(NC(=O)Nc2ccccc2OC)cc1	114	32	-21	2.5	5	1	/	/	/
Cc1ccc(C=Nc2ccc(N(C)C)cc2)o1	164*	153*	-28	0.85	15	0	149*	132	113*
CCc1nnc(NC(=O)c2c(OC)cccc2OC)s1	104	-10	-5	1.6	2	0	/	/	/
CNc1snc(C)c1C(=O)OC(C)C(=O)Nc1ccccc1 (stereo unspecified)	/	/	/	/	4	/	/	/	/
CCC1CCCCN1CCCNC(=O)c1nn(C)c2c1CS(=O)(=O)c1ccccc1-2 (stereo unspecified)	/	/	/	/	-2	/	/	/	/
COc1ccccc1Nc1nc(-c2sc(NC(=O)c3ccccc3)nc2C)cs1	104	20	-2	1.4	28	1	/	/	/
CC(=O)CCC1CC(c2ccc(Cl)cc2)=NO1 (stereo unspecified)	/	/	/	/	-4	/	/	/	/
COc1ccc(/C(N)=N/OC(=O)c2cccs2)cc1OC	159*	66	-3	1.9	6	0	140*	118	104
Cc1ccc(-c2nc3cc(N)ccc3o2)c(C)c1	154*	42	-48	4.9*	18	1	233*	112	96
CCCCc1ccc(-c2ccc(C)cc2O)nc1	156*	203*	-67	7.2*	-4	1	198*	110	85
CC(=O)c1ccccc1NC(=O)CCCNC(=O)c1ccc(Cl)cc1	/	/	/	/	9	/	/	/	/
CC(=O)c1cccc(N/C=C\C(=O)c2ccc(C)cc2)c1	180*	155*	-34	6.7*	3	0	211*	111	96
C[C@H](CO)N1C[C@H](C)[C@@H](CN(C)S(=O)(=O)c2ccccc2)Oc2ccc(NS(=O)(=O)c3cccs3)cc2C1=O	/	/	/	/	0	/	/	/	/
